Key:
MS2 coat protein [1] = experiment: apparent Kd, MS2 coat protein; higher = weaker binding; RNA-MaP array
How it was run: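 Incubations were done at room temperature with fluorescently labeled MS2 coat protein at 1.5 nM to 3 μM and designed RNAs transcribed on an Illumina sequencing chip from sequenced DNA templates, with or without input ligand. Apparent Kd is the median of binding curves fitted for each cluster. Designs with fewer than 10 measured clusters were excluded.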

MS2 coat protein [2] = experiment: apparent Kd, MS2 coat protein; higher = weaker binding; RNA-MaP array; FMN 200 µM where present
How it was run: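 The apparent Kd is the median of filtered binding-curve fits, one per cluster, to green signal normalised to red-channel RNA signal and control-cluster median Fmax. The clusters were on Illumina sequencing chips, and stalled E. coli RNA polymerase had transcribed the designs on them. Titration used SNAP-549-labelled MS2 coat protein from 0.7 or 1.5 nM, doubling to 3 µM, without and then with constant ligand, in 100 mM Tris-HCl pH 7.5, 80 mM KCl, 4 mM MgCl2, BSA, DTT, yeast tRNA and Tween-20.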

[3] = designed as: ON switch for tryptophan, no ligand
[4] = ligand present: tryptophan, designed as: ON switch for tryptophan
[5] = designed as: OFF switch for flavin mononucleotide, no ligand
[6] = ligand present: flavin mononucleotide, designed as: OFF switch for flavin mononucleotide
[7] = designed as: ON switch for flavin mononucleotide, no ligand
[8] = ligand present: flavin mononucleotide, designed as: ON switch for flavin mononucleotide

Sequence | apparent Kd (MS2 coat protein [1]; [5]) [nM] | apparent Kd (MS2 coat protein [1]; [6]) [nM] | further results
UACCUUAACACGGCCGCCACUCUCUAAUAGGAUCAUGGUACCGCACAUGAGGAUCACCCAUGUUUGAGGACCGGGUGUUAUGAAG |  |  | apparent Kd (MS2 coat protein [1]; [3]): 15.1 nM; apparent Kd (MS2 coat protein [1]; [4]): 28.7 nM
GGUUAACAUGAGGAUCACCCAUGUUAGGAUAUGCUACAGAGUCUGGUCCCUGGAAAUGGCAGAAGGAACGUGUU | 17.2 | 16.2 | 
AAUAAACAGUAGAAGGCUGAUACCUACAAAAGUCGAAGACAUGAGGAUCACCCAUGUCAGUCAUCAGAGGAUAUACGUGAAUCG |  |  | apparent Kd (MS2 coat protein [1]; [7]): 12.3 nM; apparent Kd (MS2 coat protein [1]; [8]): 7.49 nM
GGUGGGUCAGGAUAUCCCACACAAUUGCGAACGCGAUGCAGGGAGAAGGGACAUGAGGAUCACCCAUGUGGGAC | 54.4 | 64.9 | 
GCAUAACAUGAGGAUCACCCAUGUGAGGAUAUUCCCUCCGGCAAUUGCUCCCAAGAGGGAAGAAGGCACAGUGG | 146 | 66.1 | 
AAAUGCAUUCGAGGAUAUGUCAUGAUGUUGUAAACAGAAGGCGAGGCAUCGACAUGAGGAUCACCCAUGUGCACAGGUAAAAGU |  |  | apparent Kd (MS2 coat protein [1]; [7]): 37.6 nM; apparent Kd (MS2 coat protein [1]; [8]): 16.4 nM
UGACGUGGUAAGAAGGCAAGAGCAGGGCAGGAUUGAGGAUAUUACGGACAGACAUGAGGAUCACCCAUGUAGAGCCAUAACCGG |  |  | apparent Kd (MS2 coat protein [1]; [7]): 8.55 nM; apparent Kd (MS2 coat protein [1]; [8]): 7.89 nM
AACGGCUGCGCGUAGGAUAUGGCCCAUCCAACAUGAGGAUCACCCAUGUGCCACGAUGAGACUUCCCAGAAGGACGGUGCGAUGAG |  |  | apparent Kd (MS2 coat protein [1]; [7]): 18.4 nM; apparent Kd (MS2 coat protein [1]; [8]): 11.6 nM
AUGUAACAUGAGGAUCACCCAUGUAAGGAUAUGCAACAAAACUCUGAAUCGUAAGUUCGCAGAAGGUACAUUAG | 28.4 | 27.3 | 
GAAUGGAAACUAGGAUAUCGGCAGGAGCGGGAGCGAGAAGGAGUUUACUCGGUAUACAUGAGGAUCACCCAUGUGGGUGUGCUG | 294 | 252 | 
GAGACAGGGCAGAAGGUUCUAAACGGCUAAAUGAAAGGAUAUGCAAACAUUGACAUGAGGAUCACCCAUGUGUUAAAAGCUACG | 12.1 | 9.88 | 
GUAACGGGAAGCAGUGGCUUGACAUGAGGAUCACCCAUGUACAGAAGGGACGAUUACGUAAUGCGUCAGGAUAUGUGCCGUAGA |  |  | apparent Kd (MS2 coat protein [1]; [7]): 48 nM; apparent Kd (MS2 coat protein [1]; [8]): 28.1 nM
AUGUUCCGUUAGAAGGUGUUGAGUGGAGGCUCACAAGGAUAUAACUUCCUCGUCGAUGACAUGAGGAUCACCCAUGUAGCACAA | 50.3 | 38.1 | 
UUAGAUCGUGUCAGGAUAUCGGACCGGCCCGCCUCCGAGAAGGGACAUGAGGAUCACCCAUGUCACGGUCCAUU | 7.73 | 7.84 | 
AAAAGAGAAGGAUAUACAGGAAAAGAAAAGAUAUUUCAAUAACAUGAGGAUCACCCAUGUAGAAGGACUAAUAG | 11.8 | 9.74 | 
AAUAUUAUGUCGGCCGCCACUUCCCACAAGAGGUGCCUGCACCCACAUGAGGAUCACCCAUGUCGAAGGACCGGGACGCUCAAUU |  |  | apparent Kd (MS2 coat protein [1]; [3]): 16.8 nM; apparent Kd (MS2 coat protein [1]; [4]): 15.6 nM
CCACAGACAUGAGGAUCACCCAUGUAGUUGGGCGUGUCAUCUCAGGAUAUGGCAACGCUUAUGAGCCAGAAGGGAGAAGGUUAU | 13.4 | 12.8 | 
ACGUAGUGCCGAGGAUAUGUAACAUGAGGAUCACCCAUGUUCUCUAACAGGUCGAUUUUAAGCACACAGAAGGCGGGUGUUGAU | 11.3 | 11.8 | 
GCGCCAAGUAAGAAGGGCUCAAAGGAAAACCUAGACUUCACUACAUGAGGAUCACCCAUGUCUCAGCAGGAUAUUAUCGGUCAA |  |  | apparent Kd (MS2 coat protein [1]; [7]): 22.2 nM; apparent Kd (MS2 coat protein [1]; [8]): 17.9 nM
GUGAACCGUAGGUCGUUGGCUGCACAGGAUAUGAAGGCGUACAUGAGGAUCACCCAUGUUCCCUAUCAGAAGGGUGACAGGAAA |  |  | apparent Kd (MS2 coat protein [2]; [7]): 6.81 nM; apparent Kd (MS2 coat protein [2]; [8]): 5.41 nM
CUUUUGUGAGGAUAUUAGUAGUAAAUAAAUAAAAUUUCUACUGAGAAGGCACAUGAGGAUCACCCAUGUUCCUC |  |  | apparent Kd (MS2 coat protein [2]; [5]): 31.9 nM; apparent Kd (MS2 coat protein [2]; [6]): 182 nM
